From ChEMBL document CHEMBL3046803, “Synthesis and insecticidal activities of novel anthranilic diamides containing acylthiourea and acylurea” (2012)
Converted amounts (≈) assume the structure as drawn. The source made the active and inactive calls. No cut-off for these calls is given here.

Assays:
[1] = target: Voltage-dependent L-type calcium channel, putative (Pediculus humanus subsp. corporis) (UniProt E0VY79); experiment: Inhibition of voltage-dependent L-type calcium channel in Spodoptera exigua neurons assessed as peak calcium current at 0.1 mM measured 1 min post dose by electrophysiology method (reference value: 104.47 +/- 2.33%); design: scale not given: the % may be the effect or the level left
Plutella xylostella [2] = experiment: Insecticidal activity against Plutella xylostella (diamondback moth) s-instar larvae infected in fresh cabbage leaves assessed as larvicidal activity at 20 mg/L measured 2 days post dose; format: functional
Summary of the method: (§1)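 Leaf-dip (spray) test: a 200 mg/L stock in DMF was diluted with distilled water. Cabbage leaf disks (6 × 2 cm) were sprayed for 3 s, dried, and placed individually in glass tubes. Each disk received 30 second-instar larvae. Mortality was scored at 2 days; triplicate.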

[3] = target: Voltage-dependent L-type calcium channel, putative (Pediculus humanus subsp. corporis) (UniProt E0VY79); experiment: Inhibition of voltage-dependent L-type calcium channel in Spodoptera exigua neurons assessed as peak calcium current at 0.1 mM measured 10 min post dose by electrophysiology method (reference value: 85.44 +/- 1.14%); design: scale not given: the % may be the effect or the level left
Plutella xylostella [4] = experiment: Insecticidal activity against Plutella xylostella (diamondback moth) s-instar larvae infected in fresh cabbage leaves assessed as larvicidal activity at 0.01 mg/L measured 2 days post dose; format: functional; summary of the method: as §1
[5] = target: Voltage-dependent L-type calcium channel, putative (Pediculus humanus subsp. corporis) (UniProt E0VY79); experiment: Inhibition of voltage-dependent L-type calcium channel in Spodoptera exigua neurons assessed as peak calcium current at 0.1 mM measured 3 min post dose by electrophysiology method (reference value: 101.76 +/- 2.7%); design: scale not given: the % may be the effect or the level left
Mythimna separata [6] = experiment: Insecticidal activity against Mythimna separata (Oriental armyworm) fourth-instar larvae infected Zea mays leaves assessed as larvicidal activity at 5 mg/L measured 2 days post dose; format: functional
Summary of the method: (§2)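 Foliar application test: individual corn (Tangyu 10) leaves were placed on moistened filter paper in Petri dishes.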

Culex pipiens pallens [7] = experiment: Insecticidal activity against Culex pipiens pallens (mosquito) fourth-instar larvae assessed as larvicidal activity at 0.5 mg/L measured 3 days post dose; format: functional
Summary of the method: (§3)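 Mosquito larvicidal test: compounds were dissolved in acetone and diluted with distilled water to the test concentrations.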

Culex pipiens pallens [8] = experiment: Insecticidal activity against Culex pipiens pallens (mosquito) fourth-instar larvae assessed as larvicidal activity at 2 mg/L measured 3 days post dose; format: functional; summary of the method: as §3
Mythimna separata [9] = experiment: Insecticidal activity against Mythimna separata (Oriental armyworm) fourth-instar larvae infected Zea mays leaves assessed as larvicidal activity at 100 mg/L measured 2 days post dose; format: functional; summary of the method: as §2
[10] = target: Voltage-dependent L-type calcium channel, putative (Pediculus humanus subsp. corporis) (UniProt E0VY79); experiment: Inhibition of voltage-dependent L-type calcium channel in Spodoptera exigua neurons assessed as peak intracellular calcium level at 1000 mg/L measured 10 min post dose by calcium-imaging technique relative to initial untreated control; format: cell-based; design: scale not given: the % may be the effect or the level left
Summary of the method: (§4)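 S. exigua neurons were rinsed in physiological saline (pH 6.9). They were dye-loaded in the dark at 28 °C, either with 10 μM fluo-3-AM for 45 min in standard saline or with 5 μM fluo-5N for 5 h in EGTA Ca-free saline, then rinsed twice. [Ca²⁺]i was imaged on an inverted fluorescence microscope (40× oil, 488/530 nm) over 10 min. F/F₀ is relative to resting baseline; ≥6 repeats; mean ± SD.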

Plutella xylostella [11] = experiment: Insecticidal activity against Plutella xylostella (diamondback moth) s-instar larvae infected in fresh cabbage leaves assessed as larvicidal activity at 0.001 mg/L measured 2 days post dose; format: functional; summary of the method: as §1
Plutella xylostella [12] = experiment: Insecticidal activity against Plutella xylostella (diamondback moth) s-instar larvae infected in fresh cabbage leaves assessed as larvicidal activity measured 2 days post dose; format: functional; details: 48 h; summary of the method: as §1
Mythimna separata [13] = experiment: Insecticidal activity against Mythimna separata (Oriental armyworm) fourth-instar larvae infected Zea mays leaves assessed as larvicidal activity at 10 mg/L measured 2 days post dose; format: functional; summary of the method: as §2
Mythimna separata [14] = experiment: Insecticidal activity against Mythimna separata (Oriental armyworm) fourth-instar larvae infected Zea mays leaves assessed as larvicidal activity at 20 mg/L measured 2 days post dose; format: functional; summary of the method: as §2
Mythimna separata [15] = experiment: Insecticidal activity against Mythimna separata (Oriental armyworm) fourth-instar larvae infected Zea mays leaves assessed as larvicidal activity at 50 mg/L measured 2 days post dose; format: functional; summary of the method: as §2
Plutella xylostella [16] = experiment: Insecticidal activity against Plutella xylostella (diamondback moth) s-instar larvae infected in fresh cabbage leaves assessed as larvicidal activity at 1 mg/L measured 2 days post dose; format: functional; summary of the method: as §1
[17] = target: Voltage-dependent L-type calcium channel, putative (Pediculus humanus subsp. corporis) (UniProt E0VY79); experiment: Inhibition of voltage-dependent L-type calcium channel in Spodoptera exigua neurons assessed as peak calcium current at 0.1 mM measured 5 min post dose by electrophysiology method (reference value: 98.06 +/- 1.01%); design: scale not given: the % may be the effect or the level left
Plutella xylostella [18] = experiment: Insecticidal activity against Plutella xylostella (diamondback moth) s-instar larvae infected in fresh cabbage leaves assessed as larvicidal activity at 0.1 mg/L measured 2 days post dose; format: functional; summary of the method: as §1
Culex pipiens pallens [19] = experiment: Insecticidal activity against Culex pipiens pallens (mosquito) fourth-instar larvae assessed as larvicidal activity at 1 mg/L measured 3 days post dose; format: functional; summary of the method: as §3
Mythimna separata [20] = experiment: Insecticidal activity against Mythimna separata (Oriental armyworm) fourth-instar larvae infected Zea mays leaves assessed as larvicidal activity at 200 mg/L measured 2 days post dose; format: functional; summary of the method: as §2
[21] = target: Voltage-dependent L-type calcium channel, putative (Pediculus humanus subsp. corporis) (UniProt E0VY79); experiment: Inhibition of voltage-dependent L-type calcium channel in Spodoptera exigua neurons assessed as peak calcium current at 0.1 mM measured 2 min post dose by electrophysiology method (reference value: 102.75 +/- 2.45%); design: scale not given: the % may be the effect or the level left
[22] = target: Voltage-dependent L-type calcium channel, putative (Pediculus humanus subsp. corporis) (UniProt E0VY79); experiment: Inhibition of voltage-dependent L-type calcium channel in Spodoptera exigua neurons assessed as peak calcium current at 0.1 mM measured 4 min post dose by electrophysiology method (reference value: 99.66 +/- 1.64%); design: scale not given: the % may be the effect or the level left
[23] = target: Voltage-dependent L-type calcium channel, putative (Pediculus humanus subsp. corporis) (UniProt E0VY79); experiment: Inhibition of voltage-dependent L-type calcium channel in Spodoptera exigua neurons assessed as peak calcium current at 0.1 mM measured 8 min post dose by electrophysiology method (reference value: 90.85 +/- 0.65%); design: scale not given: the % may be the effect or the level left
[24] = target: Voltage-dependent L-type calcium channel, putative (Pediculus humanus subsp. corporis) (UniProt E0VY79); experiment: Inhibition of voltage-dependent L-type calcium channel in Spodoptera exigua neurons assessed as increase in intracellular calcium level at 1000 mg/L measured 10 min post dose by calcium-imaging technique; format: cell-based; summary of the method: as §4
[25] = target: Voltage-dependent L-type calcium channel, putative (Pediculus humanus subsp. corporis) (UniProt E0VY79); experiment: Inhibition of voltage-dependent L-type calcium channel in Spodoptera exigua neurons assessed as change in peak calcium current at 0.1 mM at -70 mV holding potential measured 1 min post dose by electrophysiology method
[26] = target: Voltage-dependent L-type calcium channel, putative (Pediculus humanus subsp. corporis) (UniProt E0VY79); experiment: Inhibition of voltage-dependent L-type calcium channel in Spodoptera exigua neurons assessed as peak calcium current at 0.1 mM at -70 mV holding potential measured 5 min post dose by electrophysiology method
[27] = target: Ryanodien receptor (Spodoptera exigua) (UniProt H9CNL0); experiment: Inhibition of Ryanodine receptor in Spodoptera exigua neurons assessed as reduction in intracellular calcium level at 1000 mg/L pre-treated with 10 mg/ml heparin and 1 uM thapsigargin by calcium-imaging technique; format: cell-based
Summary of the method: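 Primary cultured S. exigua neurons were rinsed in saline, then loaded in the dark at 28 °C with 5 μM fluo-5N for 5 h in Ca-free saline (150 mM NaCl, 4 mM KCl, 2 mM MgCl₂, 2 mM EGTA, 10 mM HEPES, pH 6.9). They were treated with 10 mg/mL heparin for 20 min, then 1 μM thapsigargin for 10 min. Fluorescence was imaged (40× oil, 488/530 nm) and expressed as F/F₀.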

[28] = target: Voltage-dependent L-type calcium channel, putative (Pediculus humanus subsp. corporis) (UniProt E0VY79); experiment: Inhibition of voltage-dependent L-type calcium channel in Spodoptera exigua neurons assessed as change in peak calcium current at 0.001 mM at -70 mV holding potential measured 1 to 10 min post dose by electrophysiology method
[29] = target: Voltage-dependent L-type calcium channel, putative (Pediculus humanus subsp. corporis) (UniProt E0VY79); experiment: Inhibition of voltage-dependent L-type calcium channel in Spodoptera exigua neurons assessed as change in […] calcium level at 1000 mg/L measured 10 min post dose by calcium-imaging technique; summary of the method: as §4
[30] = target: Voltage-dependent L-type calcium channel, putative (Pediculus humanus subsp. corporis) (UniProt E0VY79); experiment: Inhibition of voltage-dependent L-type calcium channel in Spodoptera exigua neurons assessed as peak calcium current at 0.001 mM measured 8 min post dose by electrophysiology method (reference value: 90.85 +/- 0.65%); design: scale not given: the % may be the effect or the level left
[31] = target: Voltage-dependent L-type calcium channel, putative (Pediculus humanus subsp. corporis) (UniProt E0VY79); experiment: Inhibition of voltage-dependent L-type calcium channel in Spodoptera exigua neurons assessed as peak calcium current at 0.001 mM measured 3 min post dose by electrophysiology method (reference value: 101.76 +/- 2.7%); design: scale not given: the % may be the effect or the level left
[32] = target: Voltage-dependent L-type calcium channel, putative (Pediculus humanus subsp. corporis) (UniProt E0VY79); experiment: Inhibition of voltage-dependent L-type calcium channel in Spodoptera exigua neurons assessed as peak calcium current at 0.001 mM measured 4 min post dose by electrophysiology method (reference value: 99.66 +/- 1.64%); design: scale not given: the % may be the effect or the level left
[33] = target: Voltage-dependent L-type calcium channel, putative (Pediculus humanus subsp. corporis) (UniProt E0VY79); experiment: Inhibition of voltage-dependent L-type calcium channel in Spodoptera exigua neurons assessed as peak calcium current at 0.001 mM measured 5 min post dose by electrophysiology method (reference value: 98.06 +/- 1.01%); design: scale not given: the % may be the effect or the level left
[34] = target: Voltage-dependent L-type calcium channel, putative (Pediculus humanus subsp. corporis) (UniProt E0VY79); experiment: Inhibition of voltage-dependent L-type calcium channel in Spodoptera exigua neurons assessed as peak calcium current at 0.1 mM at -70 mV holding potential measured 10 min post dose by electrophysiology method
[35] = target: Voltage-dependent L-type calcium channel, putative (Pediculus humanus subsp. corporis) (UniProt E0VY79); experiment: Inhibition of voltage-dependent L-type calcium channel in Spodoptera exigua neurons assessed as peak calcium current at 0.001 mM measured 10 min post dose by electrophysiology method (reference value: 85.44 +/- 1.14%); design: scale not given: the % may be the effect or the level left

Chain of Voltage-dependent L-type calcium channel, putative (Pediculus humanus subsp. corporis) (E0VY79 as listed by the source): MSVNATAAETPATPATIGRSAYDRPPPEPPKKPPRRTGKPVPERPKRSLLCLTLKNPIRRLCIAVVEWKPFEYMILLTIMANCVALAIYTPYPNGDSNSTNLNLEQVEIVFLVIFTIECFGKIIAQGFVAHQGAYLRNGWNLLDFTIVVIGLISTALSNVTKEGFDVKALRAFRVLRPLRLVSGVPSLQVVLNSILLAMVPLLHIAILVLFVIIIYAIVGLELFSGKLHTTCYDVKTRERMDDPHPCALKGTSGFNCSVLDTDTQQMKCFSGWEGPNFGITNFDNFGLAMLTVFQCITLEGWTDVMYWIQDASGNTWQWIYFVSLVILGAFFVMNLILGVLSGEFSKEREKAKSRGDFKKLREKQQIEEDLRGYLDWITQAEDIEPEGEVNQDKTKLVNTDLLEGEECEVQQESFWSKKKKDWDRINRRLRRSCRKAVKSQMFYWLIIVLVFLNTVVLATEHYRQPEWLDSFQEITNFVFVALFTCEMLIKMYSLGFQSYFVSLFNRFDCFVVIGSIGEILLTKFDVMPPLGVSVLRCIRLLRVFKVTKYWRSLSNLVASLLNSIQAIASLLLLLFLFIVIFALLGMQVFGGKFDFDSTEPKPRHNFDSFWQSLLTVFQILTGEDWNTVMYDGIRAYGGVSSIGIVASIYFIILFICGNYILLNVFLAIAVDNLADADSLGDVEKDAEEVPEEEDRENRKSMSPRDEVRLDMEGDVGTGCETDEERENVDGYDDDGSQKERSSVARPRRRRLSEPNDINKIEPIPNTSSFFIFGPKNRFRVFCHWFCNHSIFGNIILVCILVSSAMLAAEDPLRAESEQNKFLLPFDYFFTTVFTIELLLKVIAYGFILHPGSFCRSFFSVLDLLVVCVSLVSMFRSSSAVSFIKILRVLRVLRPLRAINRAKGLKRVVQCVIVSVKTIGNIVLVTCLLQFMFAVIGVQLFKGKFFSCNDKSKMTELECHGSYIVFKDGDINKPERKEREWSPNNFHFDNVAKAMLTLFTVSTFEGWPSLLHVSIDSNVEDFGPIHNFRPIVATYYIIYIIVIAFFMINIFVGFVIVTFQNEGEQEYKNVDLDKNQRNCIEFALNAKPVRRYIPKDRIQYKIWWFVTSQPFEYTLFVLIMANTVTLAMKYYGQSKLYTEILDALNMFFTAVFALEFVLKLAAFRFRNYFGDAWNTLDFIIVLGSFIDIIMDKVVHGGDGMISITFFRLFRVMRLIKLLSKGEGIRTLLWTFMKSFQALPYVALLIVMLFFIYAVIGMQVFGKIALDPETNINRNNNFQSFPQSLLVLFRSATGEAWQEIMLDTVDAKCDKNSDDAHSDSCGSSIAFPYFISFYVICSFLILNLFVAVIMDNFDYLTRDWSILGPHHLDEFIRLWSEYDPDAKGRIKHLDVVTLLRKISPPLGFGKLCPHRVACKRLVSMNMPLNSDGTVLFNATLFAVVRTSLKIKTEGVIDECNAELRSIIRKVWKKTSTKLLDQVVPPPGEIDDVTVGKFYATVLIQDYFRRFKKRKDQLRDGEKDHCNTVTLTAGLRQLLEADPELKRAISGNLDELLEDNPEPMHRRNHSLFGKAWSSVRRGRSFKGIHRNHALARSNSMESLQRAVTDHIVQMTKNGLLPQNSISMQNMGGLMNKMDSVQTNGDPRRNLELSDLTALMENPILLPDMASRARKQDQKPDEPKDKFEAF

CNC(=O)c1cc(Cl)cc(C)c1NC(=O)c1cc(Br)nn1-c1ncccc1Cl [CHLORANTRANILIPROLE]
Activity [1]: 89.6%
Activity (Plutella xylostella [2]): 100%
Activity [3]: 39.7%
Activity (Plutella xylostella [4]): 100%
Activity [5]: 69.6%
Activity (Mythimna separata [6]): 100%
Activity (Culex pipiens pallens [7]): 100%
Activity (Culex pipiens pallens [8]): 100%
Activity (Mythimna separata [9]): 100%
Activity [10]: 123%
Activity (Plutella xylostella [11]): 100%
LC50 (Plutella xylostella [12]): 0.0123 ng/mL (≈ 0.0255 nM)
Activity (Mythimna separata [13]): 100%
Activity (Mythimna separata [14]): 100%
Activity (Mythimna separata [15]): 100%
Activity (Plutella xylostella [16]): 100%
Activity [17]: 55.8%
Activity (Plutella xylostella [18]): 100%
Activity (Culex pipiens pallens [19]): 100%
Activity (Mythimna separata [20]): 100%
Activity [21]: 74%
Activity [22]: 63.4%
Activity [23]: 44.3%

Cc1cc(Cl)cc(C(=O)NC(C)C)c1NC(=S)NC(=O)c1cc(Cl)nn1-c1ncccc1Cl
Activity [24]: Active
Activity [25]: 10 mV
Activity [26]: -1.64 nanoampere
Activity [1]: 91.5%
inhibition [27]: Active
Activity [3]: 54.7%
Activity [5]: 80.7%
inhibition [28]: inactive
Activity (Mythimna separata [6]): 40%
inhibition [29]: inactive
Activity (Culex pipiens pallens [8]): 40%
Activity (Mythimna separata [9]): 100%
Activity [10]: 117%
Activity (Mythimna separata [13]): 100%
Activity (Mythimna separata [14]): 100%
Activity (Mythimna separata [15]): 100%
Activity [30]: 81.2%
Activity [31]: 95.8%
Activity [32]: 90.1%
Activity [17]: 70.2%
Activity [33]: 84.4%
Activity [34]: -1.27 nanoampere
Activity (Mythimna separata [20]): 100%
Activity [21]: 84.1%
Activity [22]: 74.4%
Activity [35]: 74.6%
Activity [23]: 61%
